Experimental data from ChEMBL document CHEMBL1152541, “Staurosporine tethered peptide ligands that target cAMP-dependent protein kinase (PKA): optimization and selectivity profiling” (Bioorg Med Chem, 2009).
*1 amine or outer side, *2 acyl side, *3 side chain or, on linkers, in order; H or OH if unused. Where a SMILES comes first, the peptide text is derived from it. Bridges are numbered along the chain shown (N, C = ends). [ ]: non-standard residue; d: D form. The star is where a group is joined. Staurosporine = CO[C@@H]1[C@H](N(C)*)C[C@H]2O[C@]1(C)n1c3ccccc3c3c4c(c5c6ccccc6n2c5c31)C(=O)NC4; Suc = O=C(CCC(=O)[*:2])[*:1]; Dap = NC[C@H](N)C(=O)O; βAla = NCCC(=O)O

Assays:
[1] = tested on: Serine/threonine-protein kinase B-raf (Homo sapiens), P15056 [V600E]; experiment: Binding affinity to human BRAF V600E mutant at 500 nM by cell-based competition binding assay relative to control in presence of DTT
How it was run: (§1)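 Kinase binding profiling ran on a commercial (Ambit) competitive binding screen against a panel of 90 kinases. The screen used reducing conditions with 7.5 mM DTT. To withstand the DTT, the bivalent ligand was tested as its amide isostere, with the disulfide replaced. A staurosporine derivative carrying a 3 β-alanine linker was run as the reference compound.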

[2] = biological target: Mitogen-activated protein kinase kinase kinase 9 (Homo sapiens) (UniProt P80192); experiment: Binding affinity to human MLK1 at 500 nM by cell-based competition binding assay relative to control in presence of DTT
[3] = biological target: Serine/threonine-protein kinase PLK3 (Homo sapiens) (UniProt Q9H4B4); experiment: Binding affinity to human PLK3 at 500 nM by cell-based competition binding assay relative to control in presence of DTT
[4] = biological target: Dual specificity mitogen-activated protein kinase kinase 1 (Homo sapiens) (UniProt Q02750); experiment: Binding affinity to human MEK1 at 500 nM by cell-based competition binding assay relative to control in presence of DTT
How it was run: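 Kinase binding profile from a commercial panel of 90 kinases, run as a competitive binding assay. The panel was screened under reducing conditions of 7.5 mM DTT. Signal was compared with the untreated control.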

[5] = biological target: Phosphatidylinositol 4,5-bisphosphate 3-kinase catalytic subunit gamma isoform (Homo sapiens) (UniProt P48736); experiment: Binding affinity to human PIK3Cgamma at 500 nM by cell-based competition binding assay relative to control in presence of DTT
Phosphatidylinositol 4,5-bisphosphate 3-kinase catalytic subunit gamma isoform (Homo sapiens), sequence (P48736 whole entry, looked up, canonical isoform): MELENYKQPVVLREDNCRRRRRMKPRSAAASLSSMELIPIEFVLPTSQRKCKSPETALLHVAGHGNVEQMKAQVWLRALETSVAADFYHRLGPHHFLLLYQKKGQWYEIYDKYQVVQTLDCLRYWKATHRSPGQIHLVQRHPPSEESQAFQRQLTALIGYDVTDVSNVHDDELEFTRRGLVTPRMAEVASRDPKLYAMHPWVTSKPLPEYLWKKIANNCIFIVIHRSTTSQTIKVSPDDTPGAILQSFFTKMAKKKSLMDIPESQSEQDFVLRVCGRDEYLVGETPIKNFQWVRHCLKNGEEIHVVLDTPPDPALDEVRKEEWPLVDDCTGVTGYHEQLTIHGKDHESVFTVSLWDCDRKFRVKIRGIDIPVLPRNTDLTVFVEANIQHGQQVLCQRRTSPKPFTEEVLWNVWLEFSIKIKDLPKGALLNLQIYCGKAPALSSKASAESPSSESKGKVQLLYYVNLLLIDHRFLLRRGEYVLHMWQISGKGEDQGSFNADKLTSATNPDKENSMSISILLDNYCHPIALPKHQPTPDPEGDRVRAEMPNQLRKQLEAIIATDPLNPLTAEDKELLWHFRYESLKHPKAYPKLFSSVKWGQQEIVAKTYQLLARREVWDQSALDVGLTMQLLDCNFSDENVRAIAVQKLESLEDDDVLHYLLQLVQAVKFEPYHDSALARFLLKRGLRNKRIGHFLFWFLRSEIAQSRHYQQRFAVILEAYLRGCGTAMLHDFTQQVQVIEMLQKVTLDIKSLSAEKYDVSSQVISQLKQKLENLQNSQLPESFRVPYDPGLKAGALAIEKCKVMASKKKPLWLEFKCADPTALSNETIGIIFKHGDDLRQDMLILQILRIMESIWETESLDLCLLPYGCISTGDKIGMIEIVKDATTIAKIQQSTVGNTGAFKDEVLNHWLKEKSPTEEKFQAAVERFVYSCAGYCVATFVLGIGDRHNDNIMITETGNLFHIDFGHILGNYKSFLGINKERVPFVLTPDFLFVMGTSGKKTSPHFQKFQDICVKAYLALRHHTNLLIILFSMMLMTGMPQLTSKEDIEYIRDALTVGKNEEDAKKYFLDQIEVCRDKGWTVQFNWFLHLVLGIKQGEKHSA

[6] = Ratio of compound to staurosporine binding affinity to PKA in presence of DTT
[7] = tested on: Tyrosine-protein kinase ABL1 (Homo sapiens), P00519 [T315I]; experiment: Binding affinity to human ABL1 T315I mutant at 500 nM by cell-based competition binding assay relative to control in presence of DTT; how it was run: as §1
[8] = biological target: Mitogen-activated protein kinase 9 (Homo sapiens) (UniProt P45984); experiment: Binding affinity to human JNK2 at 500 nM by cell-based competition binding assay relative to control in presence of DTT
How it was run: (§2)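 Competition binding screen (Ambit) across a panel of 90 kinases, scoring test ligand displacement of each kinase's binding relative to control. The screen ran under reducing conditions with 7.5 mM DTT.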

[9] = biological target: Platelet-derived growth factor receptor alpha (Homo sapiens) (UniProt P16234); experiment: Binding affinity to human PDGFRalpha at 500 nM by cell-based competition binding assay relative to control in presence of DTT
[10] = biological target: T1, TGF-beta receptor type-1 (Homo sapiens) (UniProt P36897); experiment: Binding affinity to human TGFBR1 at 500 nM by cell-based competition binding assay relative to control in presence of DTT
T1 sequence (whole entry): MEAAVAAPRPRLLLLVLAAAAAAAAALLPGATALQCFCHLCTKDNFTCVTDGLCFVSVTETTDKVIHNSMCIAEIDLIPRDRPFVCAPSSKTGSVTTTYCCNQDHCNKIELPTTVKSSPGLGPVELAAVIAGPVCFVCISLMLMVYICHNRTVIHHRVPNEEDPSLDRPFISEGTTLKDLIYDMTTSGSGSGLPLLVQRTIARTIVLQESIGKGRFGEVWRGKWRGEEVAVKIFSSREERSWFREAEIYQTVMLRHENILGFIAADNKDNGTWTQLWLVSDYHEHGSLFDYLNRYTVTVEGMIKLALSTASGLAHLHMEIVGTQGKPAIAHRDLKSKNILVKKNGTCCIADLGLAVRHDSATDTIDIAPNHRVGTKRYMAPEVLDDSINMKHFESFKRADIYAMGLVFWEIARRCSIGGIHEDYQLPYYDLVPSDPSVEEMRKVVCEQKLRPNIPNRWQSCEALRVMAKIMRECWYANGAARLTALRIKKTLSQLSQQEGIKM

[11] = biological target: Glycogen synthase kinase-3 beta (Homo sapiens) (UniProt P49841); experiment: Binding affinity to human GSK3-beta at 500 nM by cell-based competition binding assay relative to control in presence of DTT; how it was run: as §2
Glycogen synthase kinase-3 beta (Homo sapiens), sequence (P49841 whole entry, looked up): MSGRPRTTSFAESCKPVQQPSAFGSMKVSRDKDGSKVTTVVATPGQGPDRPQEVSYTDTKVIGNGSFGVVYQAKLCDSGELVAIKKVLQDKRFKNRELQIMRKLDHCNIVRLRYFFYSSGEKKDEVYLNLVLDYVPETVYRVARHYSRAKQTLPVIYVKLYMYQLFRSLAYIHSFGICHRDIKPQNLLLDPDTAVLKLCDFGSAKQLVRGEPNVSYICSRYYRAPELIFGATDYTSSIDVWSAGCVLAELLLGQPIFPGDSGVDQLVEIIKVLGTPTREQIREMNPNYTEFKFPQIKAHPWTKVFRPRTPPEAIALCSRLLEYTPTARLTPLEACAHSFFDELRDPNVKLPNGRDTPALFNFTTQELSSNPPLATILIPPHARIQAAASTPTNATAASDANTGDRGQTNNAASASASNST

[12] = biological target: Cyclin-dependent kinase 19 (Homo sapiens) (UniProt Q9BWU1); experiment: Binding affinity to human CDK11 at 500 nM by cell-based competition binding assay relative to control in presence of DTT; how it was run: as §1
[13] = biological target: Tyrosine-protein kinase BTK (Homo sapiens) (UniProt Q06187); experiment: Binding affinity to human BTK at 200 nM by cell-based competition binding assay relative to control in presence of DTT; how it was run: as §1
[14] = biological target: MAP kinase-activated protein kinase 2 (Homo sapiens) (UniProt P49137); experiment: Binding affinity to human MAPKAPK2 at 200 nM by cell-based competition binding assay relative to control in presence of DTT; how it was run: as §2
MAP kinase-activated protein kinase 2 (Homo sapiens), sequence (P49137 whole entry, looked up): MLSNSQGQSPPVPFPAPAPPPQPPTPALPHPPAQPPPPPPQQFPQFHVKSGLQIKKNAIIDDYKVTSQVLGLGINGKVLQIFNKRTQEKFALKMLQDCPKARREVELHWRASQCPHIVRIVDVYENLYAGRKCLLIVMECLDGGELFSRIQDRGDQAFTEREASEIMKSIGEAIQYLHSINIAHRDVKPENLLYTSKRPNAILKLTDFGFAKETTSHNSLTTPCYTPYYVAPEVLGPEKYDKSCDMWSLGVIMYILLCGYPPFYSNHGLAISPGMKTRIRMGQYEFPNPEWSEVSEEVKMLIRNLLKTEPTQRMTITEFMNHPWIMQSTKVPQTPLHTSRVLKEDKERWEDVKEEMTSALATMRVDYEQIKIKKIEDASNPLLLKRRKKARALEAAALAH

[15] = biological target: Dual specificity tyrosine-phosphorylation-regulated kinase 1B (Homo sapiens) (UniProt Q9Y463); experiment: Binding affinity to human DYRK1B at 200 nM by cell-based competition binding assay relative to control in presence of DTT
Dual specificity tyrosine-phosphorylation-regulated kinase 1B (Homo sapiens), sequence (Q9Y463 whole entry, looked up): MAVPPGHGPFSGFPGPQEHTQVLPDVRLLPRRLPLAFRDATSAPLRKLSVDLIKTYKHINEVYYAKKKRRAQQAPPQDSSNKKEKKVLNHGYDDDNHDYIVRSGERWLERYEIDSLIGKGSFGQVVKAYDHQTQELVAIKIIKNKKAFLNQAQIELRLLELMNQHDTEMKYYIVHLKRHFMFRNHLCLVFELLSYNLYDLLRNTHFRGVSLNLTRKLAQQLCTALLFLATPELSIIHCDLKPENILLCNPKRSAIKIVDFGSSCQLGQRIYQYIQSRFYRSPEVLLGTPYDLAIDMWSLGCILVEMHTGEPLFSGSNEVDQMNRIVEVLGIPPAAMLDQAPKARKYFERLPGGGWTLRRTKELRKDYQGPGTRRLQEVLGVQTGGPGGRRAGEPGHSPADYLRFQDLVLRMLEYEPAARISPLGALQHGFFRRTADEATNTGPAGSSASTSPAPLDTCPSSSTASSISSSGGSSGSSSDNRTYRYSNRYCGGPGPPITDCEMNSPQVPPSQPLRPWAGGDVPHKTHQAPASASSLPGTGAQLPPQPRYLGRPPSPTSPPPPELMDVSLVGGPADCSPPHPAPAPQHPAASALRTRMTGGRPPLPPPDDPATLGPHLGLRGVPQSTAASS
How it was run: (§3)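 Commercial (Ambit) competitive kinase-binding panel of 90 kinases measured the binding profile. Run under reducing conditions of 7.5 mM DTT. Binding is expressed relative to control.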

[16] = biological target: Glycogen synthase kinase-3 beta (Homo sapiens) (UniProt P49841); experiment: Binding affinity to human GSK3-beta at 200 nM by cell-based competition binding assay relative to control in presence of DTT; how it was run: as §3
[17] = biological target: Aurora kinase B (Homo sapiens) (UniProt Q96GD4); experiment: Binding affinity to human aurora kinase B at 200 nM by cell-based competition binding assay relative to control in presence of DTT
Aurora kinase B (Homo sapiens), sequence (Q96GD4 whole entry): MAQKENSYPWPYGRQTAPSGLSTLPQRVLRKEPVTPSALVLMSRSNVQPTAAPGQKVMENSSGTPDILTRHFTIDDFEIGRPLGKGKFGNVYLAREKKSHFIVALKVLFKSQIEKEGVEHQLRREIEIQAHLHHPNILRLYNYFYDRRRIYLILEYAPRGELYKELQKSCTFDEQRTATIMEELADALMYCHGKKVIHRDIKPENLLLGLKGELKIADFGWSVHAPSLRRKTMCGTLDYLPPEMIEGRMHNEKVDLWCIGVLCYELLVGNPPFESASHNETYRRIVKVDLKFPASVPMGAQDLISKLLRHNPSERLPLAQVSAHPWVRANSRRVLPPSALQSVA

[18] = biological target: Fibroblast growth factor receptor 2 (Homo sapiens) (UniProt P21802); experiment: Binding affinity to human FGFR2 at 200 nM by cell-based competition binding assay relative to control in presence of DTT; how it was run: as §3
Fibroblast growth factor receptor 2 (Homo sapiens), sequence (P21802 22-821 limits assumed): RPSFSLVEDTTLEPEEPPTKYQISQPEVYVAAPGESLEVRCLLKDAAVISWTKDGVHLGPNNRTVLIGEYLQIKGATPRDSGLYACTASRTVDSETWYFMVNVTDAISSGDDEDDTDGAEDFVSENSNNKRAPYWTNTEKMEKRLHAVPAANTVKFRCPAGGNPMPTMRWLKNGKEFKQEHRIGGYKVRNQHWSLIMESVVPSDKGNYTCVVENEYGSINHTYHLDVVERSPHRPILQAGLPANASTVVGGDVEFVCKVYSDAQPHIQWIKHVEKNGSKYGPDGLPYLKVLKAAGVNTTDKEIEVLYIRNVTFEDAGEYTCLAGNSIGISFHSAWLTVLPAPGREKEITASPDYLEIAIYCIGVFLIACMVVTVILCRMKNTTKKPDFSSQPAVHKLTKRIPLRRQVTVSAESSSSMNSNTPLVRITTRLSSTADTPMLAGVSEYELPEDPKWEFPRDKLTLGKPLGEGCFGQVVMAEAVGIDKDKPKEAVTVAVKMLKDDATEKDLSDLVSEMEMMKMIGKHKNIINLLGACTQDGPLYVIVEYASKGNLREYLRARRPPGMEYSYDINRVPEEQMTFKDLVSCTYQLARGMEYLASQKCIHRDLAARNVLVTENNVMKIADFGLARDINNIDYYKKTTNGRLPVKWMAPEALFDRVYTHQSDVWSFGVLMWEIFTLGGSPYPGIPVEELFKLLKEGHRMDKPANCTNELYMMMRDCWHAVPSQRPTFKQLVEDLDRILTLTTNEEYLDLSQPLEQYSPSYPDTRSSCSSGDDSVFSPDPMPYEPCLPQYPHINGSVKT

[19] = biological target: Aurora kinase B (Homo sapiens) (UniProt Q96GD4); experiment: Binding affinity to human aurora kinase B at 50 nM by cell-based competition binding assay relative to control in presence of DTT
[20] = biological target: Serine/threonine-protein kinase 32C (Homo sapiens) (UniProt Q86UX6); experiment: Binding affinity to human YANK3 at 50 nM by cell-based competition binding assay relative to control in presence of DTT
Serine/threonine-protein kinase 32C (Homo sapiens), sequence (Q86UX6 whole entry, the tested form may be a part): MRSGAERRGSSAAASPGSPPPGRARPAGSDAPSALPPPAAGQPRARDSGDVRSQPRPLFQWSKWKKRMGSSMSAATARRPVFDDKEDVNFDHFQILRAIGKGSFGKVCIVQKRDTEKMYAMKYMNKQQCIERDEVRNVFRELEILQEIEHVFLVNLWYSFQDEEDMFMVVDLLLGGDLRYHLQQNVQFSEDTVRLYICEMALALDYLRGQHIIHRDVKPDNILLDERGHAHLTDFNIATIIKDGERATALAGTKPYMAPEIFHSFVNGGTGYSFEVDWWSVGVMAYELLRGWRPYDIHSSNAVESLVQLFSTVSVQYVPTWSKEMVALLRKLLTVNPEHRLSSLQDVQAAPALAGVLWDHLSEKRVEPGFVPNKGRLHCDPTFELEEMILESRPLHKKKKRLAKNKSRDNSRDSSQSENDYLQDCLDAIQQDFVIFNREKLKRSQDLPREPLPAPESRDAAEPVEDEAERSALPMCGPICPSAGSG

[21] = biological target: Non-receptor tyrosine-protein kinase TYK2 (Homo sapiens) (UniProt P29597); experiment: Binding affinity to human TYK2 kinase domain 2 at 50 nM by cell-based competition binding assay relative to control in presence of DTT
[22] = biological target: Cyclin-dependent kinase 9 (Homo sapiens) (UniProt P50750); experiment: Binding affinity to human CDK9 at 50 nM by cell-based competition binding assay relative to control in presence of DTT; how it was run: as §3
Cyclin-dependent kinase 9 (Homo sapiens), sequence (P50750 whole entry): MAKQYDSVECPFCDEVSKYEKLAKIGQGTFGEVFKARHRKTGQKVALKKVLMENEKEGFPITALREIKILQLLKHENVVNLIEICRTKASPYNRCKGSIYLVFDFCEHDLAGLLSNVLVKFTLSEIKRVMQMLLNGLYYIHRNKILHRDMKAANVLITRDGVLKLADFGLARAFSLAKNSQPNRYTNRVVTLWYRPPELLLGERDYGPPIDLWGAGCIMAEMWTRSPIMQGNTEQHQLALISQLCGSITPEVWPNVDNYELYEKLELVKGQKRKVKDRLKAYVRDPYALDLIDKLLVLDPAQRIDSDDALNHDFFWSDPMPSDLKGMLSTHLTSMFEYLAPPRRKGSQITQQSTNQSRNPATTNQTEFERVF

[23] = biological target: Cyclin-dependent kinase 7 (Homo sapiens) (UniProt P50613); experiment: Binding affinity to human CDK7 at 50 nM by cell-based competition binding assay relative to control in presence of DTT; how it was run: as §1
Cyclin-dependent kinase 7 (Homo sapiens), sequence (P50613 whole entry): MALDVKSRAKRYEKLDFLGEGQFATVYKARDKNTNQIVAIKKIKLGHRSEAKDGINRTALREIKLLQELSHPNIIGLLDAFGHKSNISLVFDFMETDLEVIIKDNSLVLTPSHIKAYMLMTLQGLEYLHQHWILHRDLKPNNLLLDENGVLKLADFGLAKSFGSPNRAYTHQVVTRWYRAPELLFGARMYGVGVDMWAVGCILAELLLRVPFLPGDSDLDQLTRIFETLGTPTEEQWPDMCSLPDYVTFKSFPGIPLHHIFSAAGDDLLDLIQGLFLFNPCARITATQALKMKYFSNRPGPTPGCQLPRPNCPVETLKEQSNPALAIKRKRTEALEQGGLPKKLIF

[24] = biological target: Dual specificity tyrosine-phosphorylation-regulated kinase 1B (Homo sapiens) (UniProt Q9Y463); experiment: Binding affinity to human DYRK1B at 50 nM by cell-based competition binding assay relative to control in presence of DTT; how it was run: as §3

## CO[C@@H]1[C@H](N(C)C(=O)CCC(=O)NCCC(=O)NCCC(=O)NCCC(N)=O)C[C@H]2O[C@]1(C)n1c3ccccc3c3c4c(c5c6ccccc6n2c5c31)C(=O)NC4
[1]
  Activity: 94%
[2]
  Activity: 0.55%
[3]
  Activity: 100%
[4]
  Activity: 100%
[5]
  Activity: 15%
[6]
  Selectivity ratio: 14
[7]
  Activity: 35%
[8]
  Activity: 87%
[9]
  Activity: 7%
[10]
  Activity: 75%
[11]
  Activity: 94%
[12]
  Activity: 61%

## CO[C@@H]1[C@H](N(C)C(=O)CCC(=O)NCCC(=O)NCCC(=O)NCCC(=O)NCCC(=O)NCCC(=O)NCCC(=O)NCCC(=O)N[C@H]2CSSC[C@@H](C(=O)NCC(N)=O)NC(=O)CNC(=O)[C@H](Cc3ccccc3)NC(=O)[C@H](C(C)C)NC(=O)[C@H](CCCNC(=N)N)NC(=O)[C@H](Cc3ccccc3)NC(=O)[C@H](C(C)C)NC2=O)C[C@H]2O[C@]1(C)n1c3ccccc3c3c4c(c5c6ccccc6n2c5c31)C(=O)NC4 ({Staurosporine-Suc-βAla-βAla-βAla-βAla-βAla-βAla-βAla}-CVFRVFGCG-NH2; disulfide 1-8)
[13]
  Activity: 62%
[14]
  Activity: 100%
[15]
  Activity: 14%
[16]
  Activity: 100%
[17]
  Activity: 5.8%
[18]
  Activity: 66%

## CO[C@@H]1[C@H](N(C)C(=O)CCC(=O)NCCC(=O)NCCC(=O)NCCC(=O)NCCC(=O)NCCC(=O)NCCC(=O)NCCC(=O)N[C@H]2CNC(=O)C[C@@H](C(N)=O)NC(=O)CNC(=O)[C@H](Cc3ccccc3)NC(=O)[C@H](C(C)C)NC(=O)[C@H](CCCNC(=N)N)NC(=O)[C@H](Cc3ccccc3)NC(=O)[C@H](C(C)C)NC2=O)C[C@H]2O[C@]1(C)n1c3ccccc3c3c4c(c5c6ccccc6n2c5c31)C(=O)NC4 ({Staurosporine-Suc-βAla-βAla-βAla-βAla-βAla-βAla-βAla}-[Dap]VFRVFGD-NH2; lactam 1-8)
[19]
  Activity: 33%
[20]
  Activity: 100%
[21]
  Activity: 100%
[22]
  Activity: 99%
[23]
  Activity: 98%
[24]
  Activity: 79%
